From PMC6736640 (ACS chemical neuroscience, 2018)

Target: Asyn fibrils (Homo sapiens, UniProt P37840)
Assay: Radioligand competition binding on Asyn fibrils with [3H]1
Procedure, shortened: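 Recombinant human Asyn fibrils at 150 nM incubated with 2 nM [3H]1 and test compound (1–1000 nM) in 30 mM Tris-HCl pH 7.4 with 0.1% BSA for 2 h at 37 °C. Bound ligand separated by vacuum filtration through 1.0 μm glass fiber filters, washed three times with cold buffer, and counted by scintillation after overnight incubation. Triplicates. EC50 from sigmoidal fit; Ki = EC50/(1+[radioligand]/Kd).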

COc1ccc(/C=C/c2cc(-c3nccs3)on2)cc1 [compound 1, (E)-3-(4-methoxystyryl)-5-(thiazol-2-yl)isoxazole]
Kd: 47 nM
